ChEMBL document CHEMBL4000184, “Synthesis of Novel c(AmpRGD)-Sunitinib Dual Conjugates as Molecular Tools Targeting the αvβ3 Integrin/VEGFR2 Couple and Impairing Tumor-Associated Angiogenesis” (J Med Chem, 2017)
Calls of active or inactive are those of the source. The rule behind the calls is not given here.

Columns and labels:
EPC [1] = assay: Inhibition of VEGF-A-induced cell proliferation in human EPC at 1 uM measured after 48 hrs by trypan blue exclusion assay; type: functional, cell-based
Method in brief: (§1)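 Human cord-blood EPCs seeded at 6,000 cells/well on gelatin, adhered 4 h in complete medium. Then placed in serum-free medium with VEGF-A 20 ng/mL and compound at 1 μM, re-added every 24 h. Cell number and viability measured by trypan blue exclusion at 24, 48 and 72 h. Triplicate, repeated at least three times.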

[2] = Cytotoxicity against human EPC assessed as cell viability at 1 uM measured after 24 to 72 hrs by trypan blue exclusion assay; type: cell-based; method in brief: as §1
Integrin alpha-V/beta-3 [3] = target: T1, Integrin alpha-V/beta-3 (Homo sapiens, UniProt P05106+P06756); conditions: 1 to 10000 nM
[4] = Stability in human plasma assessed as compound remaining at 1 uM measured up to 8 hrs by HPLC-UV-Vis analysis; type: ADME, cell-free; conditions: read-out: Stability
Method in brief: (§2)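 Rat or human plasma diluted to 80% v/v with 100 mM PBS pH 7.4; compound at 1 μM final, 37 °C, protected from light. Aliquots sampled over time up to 8 h, quenched with two volumes MeCN, centrifuged, and analyzed by HPLC-UV-Vis for % compound remaining.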

Mus musculus = assay: In vivo antiangiogenic activity in EHS derived matrigel plug implanted FVB mouse assessed as inhibition of VEGF-A-induced angiogenesis at 10 mg/kg, by microscopic method
Integrin alpha-V/beta-3 [5] = target: T1, Integrin alpha-V/beta-3; assay: Drug internalization in human EPC assessed as alphavbeta3-mediated drug uptake by measuring intracellular content per mg protein at 1 uM measured after 1 hr by HPLC-ESI-MS/MS analysis; type: ADME, cell-based
Method in brief: (§3)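 Confluent EPCs in serum- and growth-factor-free medium received compound at 1 μM final for 1 h at 37 °C. Cells washed with PBS, then extracted immediately or 8 h later with ethanol at 4 °C. Extract measured by HPLC-ESI-MS/MS; protein by Bradford. Reported as nmol/mg protein; uptake rate as pmol/min/mg protein over the first hour. Triplicate.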
Target sequence in this assay (P05106 27-788 limits assumed): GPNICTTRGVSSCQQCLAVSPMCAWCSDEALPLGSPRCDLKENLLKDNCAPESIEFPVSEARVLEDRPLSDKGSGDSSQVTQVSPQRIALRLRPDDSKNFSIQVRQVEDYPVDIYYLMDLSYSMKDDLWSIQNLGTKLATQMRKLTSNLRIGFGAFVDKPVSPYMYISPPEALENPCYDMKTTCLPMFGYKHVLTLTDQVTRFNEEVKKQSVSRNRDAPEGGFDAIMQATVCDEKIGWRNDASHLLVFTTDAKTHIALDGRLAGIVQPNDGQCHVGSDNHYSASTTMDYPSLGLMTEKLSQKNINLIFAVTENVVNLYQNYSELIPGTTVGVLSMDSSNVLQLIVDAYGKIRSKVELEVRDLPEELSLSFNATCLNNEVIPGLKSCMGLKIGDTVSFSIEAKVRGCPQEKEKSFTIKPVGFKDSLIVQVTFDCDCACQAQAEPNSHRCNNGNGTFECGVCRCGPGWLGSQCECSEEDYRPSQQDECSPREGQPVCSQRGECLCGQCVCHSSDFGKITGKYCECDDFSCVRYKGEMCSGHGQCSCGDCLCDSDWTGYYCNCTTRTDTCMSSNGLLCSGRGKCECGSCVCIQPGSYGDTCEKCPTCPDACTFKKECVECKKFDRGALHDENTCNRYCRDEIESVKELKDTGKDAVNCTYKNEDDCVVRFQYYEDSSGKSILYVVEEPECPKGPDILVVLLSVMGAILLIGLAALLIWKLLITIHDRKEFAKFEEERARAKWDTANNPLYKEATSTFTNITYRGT
Target sequence in this assay (P06756 31-889 limits assumed): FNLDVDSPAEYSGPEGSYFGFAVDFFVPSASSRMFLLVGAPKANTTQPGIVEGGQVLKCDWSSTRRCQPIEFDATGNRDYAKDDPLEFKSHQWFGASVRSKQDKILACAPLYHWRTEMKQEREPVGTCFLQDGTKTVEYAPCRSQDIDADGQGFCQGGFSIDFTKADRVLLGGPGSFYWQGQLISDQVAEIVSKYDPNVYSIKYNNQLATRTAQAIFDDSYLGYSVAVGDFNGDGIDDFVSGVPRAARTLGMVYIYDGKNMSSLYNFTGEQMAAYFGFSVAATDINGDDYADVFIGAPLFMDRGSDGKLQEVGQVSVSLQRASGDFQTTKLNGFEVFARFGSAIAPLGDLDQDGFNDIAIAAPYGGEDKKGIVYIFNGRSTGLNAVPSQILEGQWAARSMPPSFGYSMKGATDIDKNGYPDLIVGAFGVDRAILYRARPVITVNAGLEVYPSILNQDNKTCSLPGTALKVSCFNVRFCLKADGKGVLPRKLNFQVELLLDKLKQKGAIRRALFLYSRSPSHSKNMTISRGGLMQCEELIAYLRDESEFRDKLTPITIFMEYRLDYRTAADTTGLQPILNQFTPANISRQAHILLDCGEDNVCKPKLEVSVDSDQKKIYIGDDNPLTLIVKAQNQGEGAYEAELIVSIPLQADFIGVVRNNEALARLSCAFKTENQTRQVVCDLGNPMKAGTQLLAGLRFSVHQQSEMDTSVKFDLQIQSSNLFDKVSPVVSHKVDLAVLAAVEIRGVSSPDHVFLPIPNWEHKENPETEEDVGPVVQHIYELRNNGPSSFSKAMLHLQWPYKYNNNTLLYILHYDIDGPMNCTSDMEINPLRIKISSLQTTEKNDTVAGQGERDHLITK
Target sequence in this assay (P06756 891-1048 limits assumed): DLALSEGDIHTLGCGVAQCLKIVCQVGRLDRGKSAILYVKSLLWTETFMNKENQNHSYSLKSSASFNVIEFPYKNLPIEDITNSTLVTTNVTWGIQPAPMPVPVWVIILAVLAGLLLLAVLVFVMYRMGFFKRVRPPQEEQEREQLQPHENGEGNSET

[6] = Antiangiogenic activity in human EPC assessed as inhibition of VEGF-A induced tubule formation at 10 nM measured after 6 hrs by matrigel based phase contrast microscopic analysis relative to control; type: functional
Method in brief: (§4)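 EPCs grown 24 h in EGM-2, trypsinized, resuspended in serum/growth-factor-free EGM-2 with VEGF-A 20 ng/mL plus compound (0.01, 0.1, 1.0 μM) and seeded on growth-factor-reduced Matrigel at 7×10^4 cells/well. Incubated 6 h at 37 °C, photographed by phase contrast. Loops counted in four random fields per well, given as % reduction vs untreated cells. Triplicate.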

Integrin alpha-V/beta-3 [7] = target: T1, Integrin alpha-V/beta-3; assay: Drug uptake in human EPC assessed as alphavbeta3-mediated drug uptake by measuring intracellular content per mg protein at 1 uM measured after 8 hr by HPLC-ESI-MS/MS analysis; type: ADME, cell-based; method in brief: as §3
Target sequence in this assay (P05106 27-788 limits assumed): as the sequence (P05106 27-788 limits assumed) above
Target sequence in this assay (P06756 31-889 limits assumed): as the sequence (P06756 31-889 limits assumed) above
Target sequence in this assay (P06756 891-1048 limits assumed): as the sequence (P06756 891-1048 limits assumed) above

[8] = Inhibition of VEGF-A-induced cell proliferation in human EPC at 1 uM measured after 24 hrs by trypan blue exclusion assay relative to control; type: functional; method in brief: as §1
EPC [9] = assay: Inhibition of VEGF-A-induced cell proliferation in human EPC at 1 uM measured after 72 hrs by trypan blue exclusion assay; type: functional, cell-based; method in brief: as §1
[10] = n-Octanol-buffer distribution coefficient, log D of the compound at pH 7.4 incubated for 4 hrs by HPLC-UV-vis based shake flask method; type: physicochemical
Method in brief: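 Shake-flask partition between n-octanol and 50 mM MOPS pH 7.4 (ionic strength 0.15 M, KCl) at 25 ± 3 °C. Phases pre-saturated and equilibrated 4 h in the dark; each phase analyzed by HPLC-UV-Vis. Mean of at least three runs with different volume ratios.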

[11] = Stability in rat plasma assessed as compound remaining at 1 uM measured up to 8 hrs by HPLC-UV-Vis analysis; type: ADME, cell-free; conditions: read-out: Stability; method in brief: as §2
Integrin alpha-V/beta-3 [12] = target: T1, Integrin alpha-V/beta-3; assay: Displacement of biotinylated vitronectin from human integrin alphaVbeta3 measured after 3 hrs by solid-phase receptor binding assay; type: protein-complex assay
Method in brief: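 Recombinant human αvβ3 or α5β1 coated at 0.5 μg/mL overnight at 4 °C in Tris-HCl pH 7.4 buffer with Mn2+, Ca2+, Mg2+, then blocked with 1% BSA. Triplicate wells, nonlinear regression, run in duplicate.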
Target sequence in this assay (P05106 27-788 limits assumed): as the sequence (P05106 27-788 limits assumed) above
Target sequence in this assay (P06756 31-889 limits assumed): as the sequence (P06756 31-889 limits assumed) above
Target sequence in this assay (P06756 891-1048 limits assumed): as the sequence (P06756 891-1048 limits assumed) above

Integrin alpha-V/beta-5 = Integrin alpha-V/beta-5 (Homo sapiens, UniProt P06756+P18084); assay: Displacement of biotinylated vitronectin from human integrin alphaVbeta5 measured after 3 hrs by solid-phase receptor binding assay; type: protein-complex assay
Integrin alpha-5/beta-1 [13] = target: T2, Integrin alpha-5/beta-1 (Homo sapiens, UniProt P05556+P08648); assay: Inhibition of alpha5beta1 (unknown origin); type: protein-complex assay
Integrin alpha-5/beta-1 [14] = target: T2, Integrin alpha-5/beta-1; assay: Displacement of biotinylated fibronectin from recombinant human integrin alpha5beta1 dark incubated for 3 hrs by solid-phase receptor binding assay; type: protein-complex assay
Method in brief: (§5)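 Recombinant human αvβ3 or α5β1 coated at 0.5 μg/mL overnight at 4 °C in Tris-HCl pH 7.4 buffer with Mn2+, Ca2+, Mg2+, then blocked with 1% BSA. Streptavidin-peroxidase read-out at 415 nm. Triplicate wells, nonlinear regression, run in duplicate.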

[15] = Drug uptake in human EPC at 1 uM measured after 1 hr in presence of alphaVbeta3 integrin ligand c(AmpRGD) amine by HPLC-ESI-MS/MS analysis; type: ADME, cell-based
Method in brief: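 EPCs detached with Accutase, resuspended in serum-free medium, and given compound at 1 μM with or without c(AmpRGD) amine at 100 μM. Incubated at 37 °C, 10% CO2, then washed by centrifugation. Pellets extracted with ethanol at 4 °C for 10 min; content measured by HPLC-ESI-MS/MS.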

Integrin alpha-V/beta-3 [16] = target: T1, Integrin alpha-V/beta-3; assay: Inhibition of vitronectin binding to alphaVbeta3 in human EPC in presence of MnCl2 measured after 30 mins by crystal violet staining based cell adhesion assay
Method in brief: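 Plates coated overnight with vitronectin at 4 °C and blocked with PBS/1% BSA. EPCs in serum-free medium preincubated with compound (1–10000 nM) for 30 min at 37 °C with 2.0 mmol/L MnCl2. Plated at 5-6×10^4 cells/well for 1 h at 37 °C. Adherent cells stained with crystal violet, read at 540 nm; % inhibition vs untreated. Triplicate, repeated at least three times.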

Integrin alpha-V/beta-3 [17] = target: T1, Integrin alpha-V/beta-3; assay: Drug internalization in human EPC assessed as alphavbeta3-mediated drug uptake at 1 uM measured after 1 hr by HPLC-ESI-MS/MS analysis; type: ADME; method in brief: as §3
Target sequence in this assay (P05106 27-788 limits assumed): as the sequence (P05106 27-788 limits assumed) above
Target sequence in this assay (P06756 31-889 limits assumed): as the sequence (P06756 31-889 limits assumed) above
Target sequence in this assay (P06756 891-1048 limits assumed): as the sequence (P06756 891-1048 limits assumed) above

[18] = target: T3, Vascular endothelial growth factor receptor 2 (Homo sapiens, UniProt P35968); conditions: at 1 µM
Integrin alpha-V/beta-3 [19] = target: T1, Integrin alpha-V/beta-3; assay: Drug internalization in human EPC assessed as alphavbeta3-mediated drug uptake per mg protein at 1 uM measured after 1 hr by HPLC-ESI-MS/MS analysis; type: ADME; method in brief: as §3
Target sequence in this assay (P05106 27-788 limits assumed): as the sequence (P05106 27-788 limits assumed) above
Target sequence in this assay (P06756 31-889 limits assumed): as the sequence (P06756 31-889 limits assumed) above
Target sequence in this assay (P06756 891-1048 limits assumed): as the sequence (P06756 891-1048 limits assumed) above

Integrin alpha-V/beta-3 [20] = target: T1, Integrin alpha-V/beta-3; assay: Displacement of biotinylated vitronectin from recombinant human integrin alphaVbeta3 dark incubated for 3 hrs by solid-phase receptor binding assay; type: protein-complex assay; method in brief: as §5
Target sequence in this assay (P05106 27-788 limits assumed): as the sequence (P05106 27-788 limits assumed) above
Target sequence in this assay (P06756 31-889 limits assumed): as the sequence (P06756 31-889 limits assumed) above
Target sequence in this assay (P06756 891-1048 limits assumed): as the sequence (P06756 891-1048 limits assumed) above

[21] = target: T3, Vascular endothelial growth factor receptor 2; assay: Inhibition of recombinant human VEGFR2 expressed in Sf9 cells using Ulight-CAGAGAIETDKEYYTVKD as substrate measured after 60 mins by LANCE method
EPC [22] = assay: Antiangiogenic activity in human EPC assessed as inhibition of VEGF-A induced tubule formation at 0.1 to 1 uM measured after 6 hrs by matrigel based phase contrast microscopic analysis; type: functional, cell-based; method in brief: as §4
[23] = target: Platelet-derived growth factor receptor beta (Homo sapiens, UniProt P09619); assay: Inhibition of recombinant human PDGFRbeta expressed in insect cells using Ulight-Poly GAT[EAY(1:1:1)]n as substrate measured after 30 mins by LANCE method

T2 sequence (P05556 21-798 limits assumed): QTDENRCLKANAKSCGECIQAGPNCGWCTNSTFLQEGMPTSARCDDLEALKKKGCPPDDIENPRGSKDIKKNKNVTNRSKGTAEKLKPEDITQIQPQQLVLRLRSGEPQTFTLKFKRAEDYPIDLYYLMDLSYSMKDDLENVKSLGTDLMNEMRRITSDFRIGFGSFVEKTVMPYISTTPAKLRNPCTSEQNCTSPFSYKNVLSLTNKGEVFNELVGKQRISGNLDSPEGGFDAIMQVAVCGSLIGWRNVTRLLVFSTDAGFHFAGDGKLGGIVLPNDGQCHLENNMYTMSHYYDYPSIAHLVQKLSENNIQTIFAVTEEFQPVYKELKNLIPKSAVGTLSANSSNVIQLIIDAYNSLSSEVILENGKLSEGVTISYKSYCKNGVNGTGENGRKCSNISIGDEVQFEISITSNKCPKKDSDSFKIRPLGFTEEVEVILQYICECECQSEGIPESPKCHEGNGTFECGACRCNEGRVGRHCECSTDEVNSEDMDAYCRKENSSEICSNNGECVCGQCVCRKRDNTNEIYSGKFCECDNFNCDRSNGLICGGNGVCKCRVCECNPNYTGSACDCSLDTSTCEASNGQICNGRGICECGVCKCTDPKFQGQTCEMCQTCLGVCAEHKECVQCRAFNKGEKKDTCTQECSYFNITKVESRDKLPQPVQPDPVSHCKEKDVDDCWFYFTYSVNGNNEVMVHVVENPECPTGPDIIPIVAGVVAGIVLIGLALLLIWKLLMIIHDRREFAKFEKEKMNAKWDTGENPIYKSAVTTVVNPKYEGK
T2 sequence (P08648 42-894 limits assumed): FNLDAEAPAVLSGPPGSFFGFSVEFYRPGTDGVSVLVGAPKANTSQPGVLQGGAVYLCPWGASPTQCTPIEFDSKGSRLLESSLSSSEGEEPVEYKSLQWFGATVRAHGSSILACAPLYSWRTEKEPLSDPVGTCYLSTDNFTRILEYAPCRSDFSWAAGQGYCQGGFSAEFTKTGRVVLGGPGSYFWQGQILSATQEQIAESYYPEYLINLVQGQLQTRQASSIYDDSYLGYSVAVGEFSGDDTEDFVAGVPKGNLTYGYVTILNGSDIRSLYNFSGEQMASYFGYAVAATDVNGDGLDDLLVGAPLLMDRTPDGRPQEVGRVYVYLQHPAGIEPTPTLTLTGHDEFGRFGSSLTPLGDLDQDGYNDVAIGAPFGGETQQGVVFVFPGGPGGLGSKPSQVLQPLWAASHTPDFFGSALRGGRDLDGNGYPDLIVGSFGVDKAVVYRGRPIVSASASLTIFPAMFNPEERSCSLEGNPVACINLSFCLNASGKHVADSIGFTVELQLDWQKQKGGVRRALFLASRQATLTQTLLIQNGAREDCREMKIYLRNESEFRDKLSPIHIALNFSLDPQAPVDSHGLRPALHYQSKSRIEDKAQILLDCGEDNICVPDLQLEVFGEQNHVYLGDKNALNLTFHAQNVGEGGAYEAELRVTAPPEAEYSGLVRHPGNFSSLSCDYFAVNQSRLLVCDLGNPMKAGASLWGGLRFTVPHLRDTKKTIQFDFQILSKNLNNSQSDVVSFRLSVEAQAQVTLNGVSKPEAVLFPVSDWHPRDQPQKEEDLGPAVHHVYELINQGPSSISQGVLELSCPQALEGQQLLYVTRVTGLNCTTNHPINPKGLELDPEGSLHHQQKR
T2 sequence (P08648 895-1049 limits assumed): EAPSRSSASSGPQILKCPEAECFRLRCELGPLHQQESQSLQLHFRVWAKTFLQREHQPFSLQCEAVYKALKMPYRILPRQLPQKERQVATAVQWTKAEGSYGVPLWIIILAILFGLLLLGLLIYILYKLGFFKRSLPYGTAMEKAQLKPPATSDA

Structure (SMILES)	inhibition (EPC [1])	Activity [2]	remaining at 8 h, 1 µM [4] [%]	inhibition (Mus musculus)	Drug uptake (Integrin alpha-V/beta-3 [5]) [nmol/mg]	inhibition at 0.01 µM [6] [%]	Drug uptake (Integrin alpha-V/beta-3 [7]) [nmol/mg]	inhibition at 1 µM [8] [%]	inhibition (EPC [9])	logD at 4 h [10]	remaining at 8 h, 1 µM [11] [%]	IC50 (Integrin alpha-5/beta-1 [14]) [nM]	Drug uptake [15]	IC50 (Integrin alpha-V/beta-3 [16]) [nM]	log(activity) (Integrin alpha-V/beta-3 [17])	inhibition [18]	Drug uptake (Integrin alpha-V/beta-3 [19]) [pmol/min]	IC50 (Integrin alpha-V/beta-3 [20]) [nM]	inhibition (Integrin alpha-V/beta-3 [16])	inhibition (EPC [22])	also measured
CCN(CC)CCNC(=O)c1c(C)[nH]c(/C=C2\C(=O)Nc3ccc(F)cc32)c1C [SUNITINIB]	Active	Non-Toxic	102	Active	5.72	30	2.9	33	Active	2.51	97.3	–	–	–	–	–	–	–	–	–	inhibition (Integrin alpha-V/beta-3 [3]): inactive
N=C(N)NCCC[C@@H]1NC(=O)[C@@H]2C[C@@H](CN2CCN)NC(=O)[C@H](CC(=O)O)NC(=O)CNC1=O	–	–	–	–	–	–	–	–	–	–	–	–	–	–	–	–	–	–	–	–	IC50 (Integrin alpha-V/beta-3 [12]): 6.1 nM; IC50 (Integrin alpha-V/beta-5): 315 nM; IC50 (Integrin alpha-5/beta-1 [13]): 152 nM
CCN(CCNC(=O)c1c(C)[nH]c(/C=C2\C(=O)Nc3ccc(F)cc32)c1C)CCOCCOCCOCc1cn(CCCCN2C[C@@H]3C[C@H]2C(=O)N[C@@H](CCCNC(=N)N)C(=O)NCC(=O)N[C@@H](CC(=O)O)C(=O)N3)nn1	Active	Non-Toxic	107	–	0.48	–	0.43	24	inactive	-2.56	104	101	Not Active	10000	0.9	Active	8	5.1	–	–	–
CCN(CCNC(=O)c1c(C)[nH]c(/C=C2\C(=O)Nc3ccc(F)cc32)c1C)CCOCCOCCNC(=O)c1cc(OCc2cn(CCCCN3C[C@@H]4C[C@H]3C(=O)N[C@@H](CCCNC(=N)N)C(=O)NCC(=O)N[C@@H](CC(=O)O)C(=O)N4)nn2)cc(OCc2cn(CCCCN3C[C@@H]4C[C@H]3C(=O)N[C@@H](CCCNC(=N)N)C(=O)NCC(=O)N[C@@H](CC(=O)O)C(=O)N4)nn2)c1	Active	Non-Toxic	98.6	Active	0.94	43	0.54	41	Active	-3.02	109	95.8	Not Active	500	1.19	Active	15.7	3.8	Dose-dependent effect	Active	IC50 [21]: 420 nM; IC50 [23]: 9 nM
Cc1[nH]c(/C=C2\C(=O)Nc3ccc(F)cc32)c(C)c1C(=O)NCCNC(=O)CCc1cn(CCCCN2C[C@@H]3C[C@H]2C(=O)N[C@@H](CCCNC(=N)N)C(=O)NCC(=O)N[C@@H](CC(=O)O)C(=O)N3)nn1	Active	Non-Toxic	99	–	0.26	52	0.22	46	inactive	-2.03	88.2	30.7	–	500	0.64	Active	4.3	1.24	Dose-dependent effect	Active	–
